Measured values published in ChEMBL document CHEMBL3091449, “Synthesis and antimicrobial profile of N-substituted imidazolium oximes and their monoquaternary salts against multidrug resistant bacteria” (2013).

Tests used:
Assay type in all cases: functional
[1] = test system: Pseudomonas aeruginosa; test: Ratio of cefotaxime MIC to compound MIC for Pseudomonas aeruginosa FNSST 982
[2] = test system: Escherichia coli; test: Ratio of gentamicin MIC to compound MIC for Escherichia coli FNSST 982
[3] = test system: Pseudomonas aeruginosa; test: Ratio of gentamicin MIC to compound MIC for Pseudomonas aeruginosa FNSST 982
[4] = test system: Aeromonas hydrophila; test: Antibacterial activity against Aeromonas hydrophila FNSST 014 after 18 to 24 hrs by two-fold broth microdilution assay
Method in brief: (§1)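 CLSI two-fold broth microdilution was used. Compounds were dissolved in DMSO, brought to 10 mg/mL in medium, then serially diluted in Mueller Hinton broth over 400–0.09 µg/mL. Overnight MHB cultures were diluted to 10^6 CFU/mL, and 10 µL was added per well. Plates were incubated 18–24 h at 37 °C, then 0.2 mg/mL INT was added for 30 min at 37 °C. MIC was the lowest concentration with no visible growth or pink colour, triplicate.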

[5] = test system: Pseudomonas aeruginosa; test: Antibacterial activity against Pseudomonas aeruginosa FNSST 982 after 18 to 24 hrs by two-fold broth microdilution assay; method in brief: as §1
[6] = test system: Klebsiella pneumoniae; test: Antibacterial activity against Klebsiella pneumoniae FNSST 011 after 18 to 24 hrs by two-fold broth microdilution assay; method in brief: as §1
[7] = test system: Escherichia coli; test: Antibacterial activity against Escherichia coli FNSST 982 after 18 to 24 hrs by two-fold broth microdilution assay; method in brief: as §1
[8] = test system: Clostridium perfringens; test: Antibacterial activity against Clostridium perfringens FNSST 4999 after 18 to 24 hrs by two-fold broth microdilution assay
Method in brief: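 CLSI two-fold broth microdilution. Compounds dissolved in DMSO, 10 mg/mL stock, serially diluted to 400–0.09 µg/mL in Mueller Hinton broth. Wells inoculated with 10^6 CFU/mL bacteria and incubated 18–24 h at 37 °C. 0.2 mg/mL INT added for 30 min. MIC taken as the lowest concentration with no visible growth or pink colour. Triplicate.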

[9] = test system: Staphylococcus aureus; test: Antibacterial activity against Staphylococcus aureus ATCC 25923 after 18 to 24 hrs by two-fold broth microdilution assay; method in brief: as §1
[10] = test system: Enterococcus faecalis; test: Antibacterial activity against Enterococcus faecalis ATCC 29212 after 18 to 24 hrs by two-fold broth microdilution assay; method in brief: as §1
[11] = test system: Bacillus cereus; test: Antibacterial activity against Bacillus cereus ATCC 11778 after 18 to 24 hrs by two-fold broth microdilution assay; method in brief: as §1
[12] = test system: Aspergillus fumigatus; test: Antifungal activity against Aspergillus fumigatus FNSST 3833 assessed as diameter of zone of inhibition at 250 ug/disc after 72 hrs by disc diffusion method; conditions: FNSST 3833, 72 h, read-out: DIZ
Method in brief: (§2)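 Fungi were grown overnight at 30 °C in Sabouraud dextrose broth to 10^4 cfu/mL, and 100 µL was spread on Sabouraud dextrose agar. 6 mm discs carried 250 µg (25 µL of a 10 mg/mL stock in 96% ethanol), with ethanol as the negative control. Incubation was at 30 °C for 48 h (yeast) or 72 h (molds). Zone diameter was read including the disc, in triplicate, mean ± SE.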

[13] = test system: Talaromyces funiculosus; test: Antifungal activity against Penicillium funiculosum FNSST 3724 assessed as diameter of zone of inhibition at 250 ug/disc after 72 hrs by disc diffusion method; conditions: FNSST 3724, 72 h, read-out: DIZ; method in brief: as §2
[14] = test system: Aeromonas hydrophila; test: Antibacterial activity against Aeromonas hydrophila FNSST 014 assessed as diameter of zone of inhibition at 250 ug/disc after 24 hrs by disc diffusion method; conditions: FNSST 014, 24 h, read-out: DIZ
Method in brief: (§3)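 Bacteria were grown overnight at 37 °C in TSB to about 10^6 cfu/mL, and 100 µL was spread on Mueller Hinton agar. Sterile 6 mm discs were each loaded with 25 µL of a 10 mg/mL stock in 96% ethanol, giving 250 µg/disc. Ethanol served as the negative control. Plates were incubated 24 h at 37 °C. Inhibition zone diameter was measured including the disc, in triplicate, as mean ± SE.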

[15] = test system: Pseudomonas aeruginosa; test: Antibacterial activity against Pseudomonas aeruginosa FNSST 982 assessed as diameter of zone of inhibition at 250 ug/disc after 24 hrs by disc diffusion method; conditions: FNSST 982, 24 h, read-out: DIZ; method in brief: as §3
[16] = test system: Klebsiella pneumoniae; test: Antibacterial activity against Klebsiella pneumoniae FNSST 011 assessed as diameter of zone of inhibition at 250 ug/disc after 24 hrs by disc diffusion method; conditions: FNSST 011, 24 h, read-out: DIZ; method in brief: as §3
[17] = test system: Escherichia coli; test: Antibacterial activity against Escherichia coli FNSST 982 assessed as diameter of zone of inhibition at 250 ug/disc after 24 hrs by disc diffusion method; conditions: FNSST 982, 24 h, read-out: DIZ; method in brief: as §3
[18] = test system: Clostridium perfringens; test: Antibacterial activity against Clostridium perfringens FNSST 4999 assessed as diameter of zone of inhibition at 250 ug/disc after 24 hrs by disc diffusion method; conditions: FNSST 4999, 24 h, read-out: DIZ
Method in brief: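 Disc diffusion per CLSI: 100 µL of 10^6 cfu/mL bacterial suspension spread on Mueller Hinton agar. 6 mm discs loaded with 25 µL of 10 mg/mL compound stock in 96% ethanol (250 µg/disc); ethanol as negative control. Incubated 24 h at 37 °C. Inhibition zone diameter measured in mm including the disc, triplicate, reported as mean ± SE.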

[19] = test system: Staphylococcus aureus; test: Antibacterial activity against Staphylococcus aureus ATCC 25923 assessed as diameter of zone of inhibition at 250 ug/disc after 24 hrs by disc diffusion method; conditions: ATCC 25923, 24 h, read-out: DIZ; method in brief: as §3
[20] = test system: Enterococcus faecalis; test: Antibacterial activity against Enterococcus faecalis ATCC 29212 assessed as diameter of zone of inhibition at 250 ug/disc after 24 hrs by disc diffusion method; conditions: ATCC 29212, 24 h, read-out: DIZ; method in brief: as §3
[21] = test system: Bacillus cereus; test: Antibacterial activity against Bacillus cereus ATCC 11778 assessed as diameter of zone of inhibition at 250 ug/disc after 24 hrs by disc diffusion method; conditions: ATCC 11778, 24 h, read-out: DIZ; method in brief: as §3
[22] = test system: Candida albicans; test: Antifungal activity against Candida albicans ATCC 10231 assessed as diameter of zone of inhibition at 250 ug/disc after 48 hrs by disc diffusion method; conditions: ATCC 10231, 48 h, read-out: DIZ; method in brief: as §2

Cc1ccc(-[n+]2ccn(Cc3ccccc3)c2/C=N/O)cc1.[Br-]
Ratio [1]: 115
Ratio [2]: 2.5
Ratio [3]: 450
MIC [4]: 12.5 µg/mL
MIC [5]: 0.14 µg/mL
MIC [6]: 12.5 µg/mL
MIC [7]: 3.12 µg/mL
MIC [8]: 25 µg/mL
MIC [9]: 6.25 µg/mL
MIC [10]: 25 µg/mL
MIC [11]: 12.5 µg/mL
zone of inhibition at 250 µg/disc [12]: 20.3 mm
zone of inhibition at 250 µg/disc [13]: 18.4 mm
zone of inhibition at 250 µg/disc [14]: 16.6 mm
zone of inhibition at 250 µg/disc [15]: 20.6 mm
zone of inhibition at 250 µg/disc [16]: 16.3 mm
zone of inhibition at 250 µg/disc [17]: 17.7 mm
zone of inhibition at 250 µg/disc [18]: 20.7 mm
zone of inhibition at 250 µg/disc [19]: 18.4 mm
zone of inhibition at 250 µg/disc [20]: 14.5 mm
zone of inhibition at 250 µg/disc [21]: 12.2 mm
zone of inhibition at 250 µg/disc [22]: 20.8 mm
